The source made the active and inactive calls. The rule behind the calls is not given here.
Legend:
[1] = system: Staphylococcus aureus; test: Antimicrobial activity against methicillin resistant Staphylococcus aureus ATCC 33591 at 265 uM after 22 hrs by microbroth dilution method; type: functional, organism-based
Procedure, shortened: (§1)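 Microbroth dilution susceptibility test; compound tested up to a highest concentration of 128 μg/mL (265 μM).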

[2] = system: Staphylococcus warneri; test: Antimicrobial activity against Staphylococcus warneri ATCC 17917 at 265 uM after 22 hrs by microbroth dilution method; type: functional, organism-based
Procedure, shortened: (§2)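 Microbroth dilution assay. The top concentration tested was 128 μg/mL, equal to 265 μM.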

[3] = system: Enterococcus faecium; test: Antimicrobial activity against vancomycin-resistant Enterococcus faecium EF379 at 265 uM after 22 hrs by microbroth dilution method; type: functional, organism-based; procedure, shortened: as §1
[4] = system: Pseudomonas aeruginosa; test: Antimicrobial activity against Pseudomonas aeruginosa ATCC 14210 at 265 uM after 22 hrs by microbroth dilution method; type: functional, organism-based; procedure, shortened: as §2
[5] = system: Proteus vulgaris; test: Antimicrobial activity against Proteus vulgaris ATCC 12454 at 265 uM after 22 hrs by microbroth dilution method; type: functional, organism-based; procedure, shortened: as §2
[6] = system: Mycobacterium tuberculosis; test: Antimicrobial activity against Mycobacterium tuberculosis ATCC 25177 at 265 uM after 4 days by microplate alamar blue assay; type: functional, organism-based; conditions: H37Ra
[7] = system: Candida albicans; test: Antimicrobial activity against Candida albicans ATCC 14035 at 265 uM after 22 hrs by microbroth dilution method; type: functional, organism-based; procedure, shortened: as §2
[8] = system: Vero; test: Cytotoxicity against African green monkey Vero cells measured after 24 hrs by alamar blue assay; type: cell-based; conditions: chlorocebus sabaeus
[9] = Cytotoxicity against HEKa cells measured after 24 hrs by alamar blue assay; type: cell-based; conditions: human
[10] = system: BJ; test: Cytotoxicity against human BJ cells measured after 24 hrs by alamar blue assay; type: cell-based
[11] = system: MCF7; test: Cytotoxicity against human MCF7 cells measured after 24 hrs by alamar blue assay; type: functional, cell-based
[12] = species on record: Homo sapiens; test: Cytotoxicity against human HTB-26 cells measured after 24 hrs by alamar blue assay; type: functional, cell-based
[13] = system: HCT-116; test: Cytotoxicity against human HCT116 cells measured after 24 hrs by alamar blue assay; type: functional, cell-based

In the case of `C=C1NC(=O)[C@H](C)[C@H](CCCCCCCC(C)CCC)OC(=O)[C@H](CO)NC(=O)CCNC1=O` (stereo partly drawn), the Activity [1] is reported as “inactive”, the Activity [2] is reported as “inactive” and the Activity [3] is reported as “inactive”. The Activity [4] was “inactive”, the Activity [5] was “inactive” and the Activity [6] was “inactive”. The Activity [7] was “inactive”, the Activity [8] was “Non-Toxic” and the Activity [9] was “Non-Toxic”. For the same molecule, the Activity [10] was “Non-Toxic”, the Activity [11] was “inactive” and the Activity [12] was “inactive”. For the same molecule, the Activity [13] was “inactive”.

Reference: ChEMBL document CHEMBL4382267, “Fusaristatin C, a Cyclic Lipodepsipeptide from Pithomyces sp. RKDO 1698” (J Nat Prod, 2018)
